Results on 9 compounds are retold here after ChEMBL document CHEMBL1157142, “Alkyl deoxy-arabino-hexopyranosides: synthesis, surface properties, and biological activities” (Bioorg Med Chem, 2008).

As usually defined, the MIC is the lowest concentration that inhibits growth of the organism. High values mean a need for much substance, low ones inhibition by little substance.

Data set [1] deals with Bacillus subtilis. Kind of data set: Antimicrobial activity against Bacillus subtilis ATCC 6633 after 16 to 20 hrs by broth dilution method. The format is functional. As to conditions: for MIC: Bacillus subtilis, ATCC 6633. The method in brief: (§1)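 Dilution method used overnight cultures and serial compound dilutions from 500 down to 1.95 µg/mL, with chloramphenicol from 50 to 0.195 µg/mL. Incubation was at 35 °C for 16–20 h, and MIC and MLC were determined. At least three replicates were run. Only compounds giving disk inhibition diameters of 11 mm or more were tested.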
Background: Dilution methods test growth across graded concentrations, often in twofold steps.

The test system of data set [2] is Aspergillus niger. Put plainly: Antimicrobial activity against Aspergillus niger ATCC 16404 assessed as diameter of the inhibition zone after 48 hrs by paper disk agar diffusion method. The format is functional. The method in brief:
(§2)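 Fungal disk diffusion: overnight cultures were spread on potato dextrose agar. 6.4 mm paper disks each carried 300 µg of substance in 15 µL DMSO. Plates were incubated at 25 °C for 48 h and the inhibition-zone diameter read. Actidione was the control for A. niger and chloramphenicol for C. albicans. At least three replicates were run.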
A general note: A growth-free zone around the sample is the usual read-out of agar diffusion tests.

Data set [3] relates to Listeria monocytogenes. Put plainly: Antimicrobial activity against Listeria monocytogenes ATCC 7644 after 16 to 20 hrs by broth dilution method. As to conditions: for MIC: Listeria monocytogenes, ATCC 7644. It is filed as functional. The method in brief: as §1
Data set [4] concerns Bacillus cereus. Put plainly: Antimicrobial activity against Bacillus cereus ATCC 11778 assessed as diameter of the inhibition zone after 24 hrs by paper disk agar diffusion method. It is filed as functional. The method in brief:
(§3)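 Overnight cultures were spread on agar: tryptone soy agar for Listeria, azide dextrose agar for Enterococcus, and nutrient agar for the other bacteria. 6.4 mm paper disks each received 300 µg of substance in 15 µL DMSO. Plates were incubated at 37 °C for 24 h and the inhibition-zone diameter measured. Chloramphenicol served as control. At least three replicates were run.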

The subject of data set [5] is Bacillus subtilis. Kind of data set: Antimicrobial activity against Bacillus subtilis ATCC 6633 assessed as diameter of the inhibition zone after 24 hrs by paper disk agar diffusion method. The format is functional. The method in brief: as §3
Data set [6] relates to Enterococcus faecalis. Kind of data set: Antimicrobial activity against Enterococcus faecalis ATCC 29212 assessed as diameter of the inhibition zone after 24 hrs by paper disk agar diffusion method. The format is functional. The method in brief: as §3
In data set [7] the test system is Pyricularia oryzae. Put plainly: Antimicrobial activity against Pyricularia oryzae DSMZ 62938 assessed as diameter of the inhibition zone after 48 hrs by paper disk agar diffusion method. The format is functional. The method in brief: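 Overnight culture spread on potato dextrose agar; 6.4 mm paper disks loaded with compound dissolved in DMSO. […] served as the reference control. Plates incubated at 25 °C for 48 h, then the diameter of the inhibition zone was measured in mm. At least three replicates.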

The subject of data set [8] is Escherichia coli. Put plainly: Antimicrobial activity against Escherichia coli ATCC 8739 assessed as diameter of the inhibition zone after 24 hrs by paper disk agar diffusion method. It is filed as functional. Put shortly: as §3
The subject of data set [9] is Listeria monocytogenes. Kind of data set: Antimicrobial activity against Listeria monocytogenes ATCC 7644 assessed as diameter of the inhibition zone after 24 hrs by paper disk agar diffusion method. It is filed as functional. Put shortly: as §3
Data set [10] has as its system Bacillus cereus. Put plainly: Antimicrobial activity against Bacillus cereus ATCC 11778 after 16 to 20 hrs by broth dilution method. Conditions: for MIC: Bacillus cereus, ATCC 11778. It is filed as functional. The method in brief:
as §1

The test system of data set [11] is Staphylococcus aureus. Kind of data set: Antimicrobial activity against Staphylococcus aureus ATCC 25923 assessed as diameter of the inhibition zone after 24 hrs by paper disk agar diffusion method. The format is functional. Put shortly:
as §3

For data set [12], the system named is Staphylococcus aureus. Kind of data set: Antimicrobial activity against Staphylococcus aureus ATCC 25923 after 16 to 20 hrs by broth dilution method. It is filed as functional. Conditions: for MIC: Staphylococcus aureus, ATCC 25923. The method in brief:
as §1

Data set [13] has as its system Candida albicans. Put plainly: Antimicrobial activity against Candida albicans ATCC 10231 assessed as diameter of the inhibition zone after 48 hrs by paper disk agar diffusion method. The format is functional. The method in brief: as §2
Data set [14] has as its system Salmonella enteritidis. Kind of data set: Antimicrobial activity against Salmonella enteritidis ATCC 13076 assessed as diameter of the inhibition zone after 24 hrs by paper disk agar diffusion method. It is filed as functional, Salmonella enterica subsp. enterica serovar Enteritidis. Put shortly:
as §3

In data set [15] the test system is Pseudomonas aeruginosa. Kind of data set: Antimicrobial activity against Pseudomonas aeruginosa ATCC 27853 assessed as diameter of the inhibition zone after 24 hrs by paper disk agar diffusion method. The format is functional. The method in brief:
as §3

The test system of data set [16] is Enterococcus faecalis. Kind of data set: Antimicrobial activity against Enterococcus faecalis ATCC 29212 after 16 to 20 hrs by broth dilution method. It is filed as functional. As to conditions: for MIC: Enterococcus faecalis, ATCC 29212. The method in brief: as §1
A short description of data set [17]: Cytotoxicity against human peripheral blood lymphocytes assessed as mitotic index at 100 ug/mL. As to conditions: pbl. Put shortly: (§4)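 Heparinized whole blood from healthy donors was cultured in Ham's F-10 with 15% fetal calf serum, phytohemagglutinin, L-glutamine, streptomycin and penicillin. Compounds at 10 or 100 µg/mL were added after 24 h and culture continued to 48 h. Colcemid (0.5 µg/mL final) was present for the last 3 h. Mitotic index was scored on metaphase spreads at 500×. 2% H2O2 was the positive control.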

Data set [18] can be described thus: Cytotoxicity against human peripheral blood lymphocytes assessed as mitotic index at 10 ug/mL. Conditions: pbl. Put shortly: as §4
Data set [19] has as its system Bacillus cereus. Put plainly: Antimicrobial activity against Bacillus cereus ATCC 11778 after 1 year. The format is functional, organism-based.

Converted amounts (≈) assume the structure as drawn. The source made the active and inactive calls. The calls are words filed in the database; no cut-off is given here.

Take `CCCCCCCCO[C@@H]1C[C@H](O)[C@@H](O)[C@H](C)O1`: the MIC in data set [1], in data set [3], in data set [10] and in data set [12] was greater than 500 µg/mL in each case. The “inhibition zone (IZ)” value is less than 6.4 mm in [2]; 12 mm in data set [4]; 10 mm in data set [5]; 9 mm in data set [6]; less than 6.4 mm in [7]; 9 mm in data set [8]. For the same compound, the “inhibition zone (IZ)” value is listed as 10 mm in data set [9]; 12 mm in [11]; 11 mm in [13]; less than 6.4 mm in data set [14]; 9 mm in data set [15].

`O=C(N[C@H](CO)[C@H](O)c1ccc([N+](=O)[O-])cc1)C(Cl)Cl` [CHLORAMPHENICOL]: the MLC in data set [1] is greater than 50 µg/mL; in data set [3], greater than 50 µg/mL; in [10], 12.5 µg/mL (≈ 38.7 µM); in [12], greater than 50 µg/mL; in data set [16], greater than 50 µg/mL. In addition, the MIC in data set [1] stood at 3.1 µg/mL (≈ 9.59 µM); in data set [3], 6.3 µg/mL (≈ 19.5 µM); in data set [10], 6.3 µg/mL (≈ 19.5 µM); in data set [12] it was 6.3 µg/mL (≈ 19.5 µM); in data set [16], 6.3 µg/mL (≈ 19.5 µM).

Turning to `CCCCCCCCCCCCO[C@@H]1C[C@@H](O)[C@H](O)[C@@H](CO)O1`, the “inhibition zone (IZ)” value in data set [2] was less than 6.4 mm; in data set [4], less than 6.4 mm; in [5], 9 mm; in [6], less than 6.4 mm; in data set [7], less than 6.4 mm; in data set [8], less than 6.4 mm. For the same compound, the “inhibition zone (IZ)” value in [9] is given as 10 mm; in [11], less than 6.4 mm; in data set [13] it was 9 mm; in [14], less than 6.4 mm; in data set [15], less than 6.4 mm. Moreover, the Activity in [17] is recorded as 7.75; in [18], 13.5.

Regarding `CCCCCCCCO[C@@H]1C[C@@H](O)[C@H](O)[C@@H](CO)O1`, the “inhibition zone (IZ)” value in data set [2], in [4], in data set [5], in data set [6], in data set [7] and in [8] was less than 6.4 mm throughout. The “inhibition zone (IZ)” value in [9], in [11], in data set [13], in [14] and in [15] was less than 6.4 mm each time. Moreover, the figures for the Activity in data set [17] and in data set [18] were 3 and 10.75, respectively.

With `CCCCCCCCO[C@H]1C[C@@H](O)[C@H](O)[C@@H](CO)O1`, the MIC is greater than 500 µg/mL in [1], greater than 500 µg/mL in data set [10] and 31.3 µg/mL (≈ 113 µM) in data set [16]. The “inhibition zone (IZ)” value is less than 6.4 mm in [2]; 11 mm in data set [4]; 12 mm in [5]; 14 mm in data set [6]; less than 6.4 mm in data set [7]; less than 6.4 mm in [8]. Also, the “inhibition zone (IZ)” value in [9], in data set [11], in data set [13], in data set [14] and in [15] was less than 6.4 mm in each case. In [16], the MLC was greater than 500 µg/mL.

Regarding `CCCCCCCCO[C@H]1C[C@H](O)[C@@H](O)[C@H](C)O1`, the MLC is greater than 500 µg/mL in [1], 500 µg/mL (≈ 1920 µM) in data set [10] and 500 µg/mL (≈ 1920 µM) in [12]. The figures for the MIC in [1], in data set [10] and in [12] were 250 µg/mL (≈ 960 µM), 250 µg/mL (≈ 960 µM) and 500 µg/mL (≈ 1920 µM), respectively. The “inhibition zone (IZ)” value in data set [2] is recorded as less than 6.4 mm; in [4], 12 mm; in data set [5], 12 mm; in data set [6] it was 10 mm; in [7] it was 13 mm; in data set [8], 8 mm. Also, the “inhibition zone (IZ)” value is listed as 10 mm in [9]; 11 mm in data set [11]; 10 mm in data set [13]; less than 6.4 mm in [14]; 8 mm in data set [15].

Turning to `CCCCCCCCCCCCO[C@@H]1C[C@H](O)[C@@H](O)[C@H](C)O1`, the “inhibition zone (IZ)” value in data set [2], in data set [4], in data set [5], in [6], in [7] and in data set [8] was less than 6.4 mm throughout. The “inhibition zone (IZ)” value in data set [9], in data set [11], in data set [13], in data set [14] and in data set [15] was less than 6.4 mm throughout.

In the case of `CCCCCCCCCCCCO[C@H]1C[C@@H](O)[C@H](O)[C@@H](CO)O1`, the MIC in data set [1] is greater than 500 µg/mL; in data set [3] it was 250 µg/mL (≈ 752 µM); in [10], greater than 500 µg/mL; in [12] it was greater than 500 µg/mL; in [16], 31.3 µg/mL (≈ 94.1 µM). In addition, the “inhibition zone (IZ)” value in [2] is listed as less than 6.4 mm; in data set [4] it was 10 mm; in data set [5], 10 mm; in data set [6], 17 mm; in data set [7], less than 6.4 mm; in data set [8] it was less than 6.4 mm. Also, the “inhibition zone (IZ)” value in data set [9] is recorded as less than 6.4 mm; in data set [11], less than 6.4 mm; in data set [13] it was 10 mm; in [14] it was less than 6.4 mm; in data set [15], less than 6.4 mm. For the same compound, the Activity in data set [17] came out at 6.75; in [18], 13.5. In addition, the MLC in [3] and in data set [16] was greater than 500 µg/mL in each case.

In the case of `CCCCCCCCCCCCO[C@H]1C[C@H](O)[C@@H](O)[C@H](C)O1`, the MLC in data set [1] was 15.6 µg/mL (≈ 49.3 µM); in [3], 62.5 µg/mL (≈ 197 µM); in data set [10], 7.8 µg/mL (≈ 24.6 µM); in data set [16] it was greater than 250 µg/mL. In addition, the MIC is 7.8 µg/mL (≈ 24.6 µM) in [1], 31.3 µg/mL (≈ 98.9 µM) in data set [3], 7.8 µg/mL (≈ 24.6 µM) in data set [10] and 15.6 µg/mL (≈ 49.3 µM) in [16]. Moreover, the “inhibition zone (IZ)” value in data set [2] is less than 6.4 mm; in data set [4], 27 mm; in data set [5] it was 25 mm; in data set [6] it was 13 mm; in [7], less than 6.4 mm; in data set [8] it was less than 6.4 mm. The “inhibition zone (IZ)” value in data set [9] is on record as 12 mm; in data set [11] it was 9 mm; in data set [13], less than 6.4 mm; in data set [14] it was less than 6.4 mm; in data set [15] it was less than 6.4 mm. In data set [19], the result was Active.
